Results collected from several papers.
Each line is one published result; the experiments were not run side by side.
Target: Serine/threonine-protein kinase Nek11 (NEK11, Homo sapiens, UniProt Q8NG66)
Residues used in one study (Q8NG66 1-645): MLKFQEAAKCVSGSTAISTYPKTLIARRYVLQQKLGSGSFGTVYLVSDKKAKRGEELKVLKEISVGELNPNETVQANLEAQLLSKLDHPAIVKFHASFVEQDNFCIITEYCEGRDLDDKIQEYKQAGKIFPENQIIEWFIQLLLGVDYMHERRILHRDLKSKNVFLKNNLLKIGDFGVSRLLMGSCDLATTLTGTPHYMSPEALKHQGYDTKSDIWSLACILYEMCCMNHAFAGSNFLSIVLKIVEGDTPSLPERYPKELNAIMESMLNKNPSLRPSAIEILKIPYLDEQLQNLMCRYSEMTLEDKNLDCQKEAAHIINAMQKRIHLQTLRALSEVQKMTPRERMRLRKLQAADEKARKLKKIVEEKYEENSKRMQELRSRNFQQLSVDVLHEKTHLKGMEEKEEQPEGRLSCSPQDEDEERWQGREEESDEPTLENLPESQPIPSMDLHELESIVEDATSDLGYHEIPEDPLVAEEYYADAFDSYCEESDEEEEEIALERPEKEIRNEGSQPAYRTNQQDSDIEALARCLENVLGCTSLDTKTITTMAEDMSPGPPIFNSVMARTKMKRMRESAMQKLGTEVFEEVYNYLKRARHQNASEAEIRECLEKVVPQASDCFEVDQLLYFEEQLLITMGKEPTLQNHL

F[C@@H]1CCN(c2nccc(-c3cnn4ncccc34)n2)C1 — remaining binding (binding; 1 µM): 100%
COc1cnc(Nc2cccc(S(N)(=O)=O)c2)nc1N1CCN(c2ccccc2)CC1 — remaining binding (binding, competition with immobilised ligand; 1 µM): 90%
c1cnn2ncc(-c3ccnc(N4CCC45COC5)n3)c2c1 — remaining binding (binding; 1 µM): 89%
Cc1cc(-n2nc(Cc3cc(F)cc(C(F)(F)F)c3)nc2C)ccc1C(N)=O — remaining binding (cell-free assay, competition with immobilised ligand; 1 µM): 100%
CNC(=O)[C@@H]1CC[C@@H](n2c(-c3ccc4cnccc4c3)nc3ccc(C(=O)NCc4cccc(C(N)=O)c4)cc32)C1 — remaining binding (binding, competition with immobilised ligand; 1 µM): 100%
C[C@@H](c1ccc(-n2cnc3c(N)ncnc32)cc1)N1CCc2nn(C)c(Cc3ccccc3)c2C1=O — remaining binding (binding, competition with immobilised ligand; 0.1 µM): 78%
N[C@@H]1CCN(c2nccc(-c3cnn4ncccc34)n2)C1 — remaining binding (binding; 1 µM): 100%
O=C(c1ccc(Nc2ncc(Cl)c(-c3cc4ccccc4s3)n2)cc1)N1CCC(N2CCCC2)CC1 — remaining binding (binding, competition with immobilised ligand; 1 µM): 80%
O=S(=O)(NC1CCC(c2cc(F)ccc2F)(S(=O)(=O)c2ccc(Cl)cc2)CC1)C(F)(F)F (centres unmarked) — remaining binding (cell-free assay, competition with immobilised ligand; 1 µM): 100%
O=C(NCCCN1CCOCC1)c1ccc(Nc2nccc(-c3cc4ccccc4s3)n2)cc1 — remaining binding (binding, competition with immobilised ligand; 1 µM): 75%
CS(=O)(=O)NCC[C@H](NC(=O)c1cncc2c1cnn2-c1ccc(F)cc1)c1ccnc(S(C)(=O)=O)c1 — remaining binding (cell-free assay, competition with immobilised ligand; 1 µM): 100%
Cc1cnn2ncc(-c3ccnc(N(C)C)n3)c2c1 — remaining binding (binding; 1 µM): 98%
O=C(Nc1c[nH]nc1C(=O)NC1CCNCC1)c1cc(F)cc(F)c1 — remaining binding (binding, competition with immobilised ligand; 1 µM): 91%
COCCOc1nc(-c2ccc(Cl)nc2)nc2c1CN(C(=O)c1ncn3ccccc13)CC2 — remaining binding (cell-free assay, competition with immobilised ligand; 0.1 µM): 100%
Cc1cnc(Nc2ccc(C(=O)N3CCC(N4CCCC4)CC3)cc2)nc1-c1cc2ccccc2s1 — remaining binding (binding, competition with immobilised ligand; 1 µM): 64%
O=C(N[C@H]1CCCCC/C=C\C2C[C@@]2(C(=O)O)NC(=O)[C@@H]2C[C@@H](Oc3ccncc3)CN2C1=O)OC1CCCC1 (some centres unmarked) — remaining binding (binding, competition with immobilised ligand; 1 µM): 100%
CN(c1nccc(-c2cnn3ncccc23)n1)C1CC1 — remaining binding (binding; 1 µM): 100%
C=CC(=O)N1CCC(C(=O)NCC(=O)N2CCN(c3nc(-c4cnc(N)nc4C(F)F)nc(N4CCOCC4)n3)CC2)CC1 — remaining binding (binding, competition with immobilised ligand; 1 µM): 69%
CN(CCCC(F)(F)F)c1nccc(-c2cnn3ncccc23)n1 — remaining binding (binding; 1 µM): 100%
COc1ccc2c(c1)O[C@H](c1ccc(OC)c(OC)c1)C[C@@H]2NC(=O)C1(c2ccc3c(c2)OC(F)(F)O3)CC1 — remaining binding (cell-free assay, competition with immobilised ligand; 1 µM): 88%
